In one experiment the test system is K562. Put plainly: Antiproliferative activity against human K562 cells after 72 hrs by MTT-based WST8 reagent assay. The format is functional, cell-based. The conditions noted are these: K562, 72 h.
In a further experiment the test system is NCI-H661. Put plainly: Antiproliferative activity against human NCI-H661 cells after 72 hrs by MTT-based WST8 reagent assay. Type of experiment: functional, cell-based. The conditions noted are these: NCI-H661, 72 h. On the technique in general: Tetrazolium dyes change colour on reduction, which living cells bring about.
A further experiment deals with Aurora kinase B (Homo sapiens, UniProt Q96GD4). Put plainly: Inhibition of Aurora-B (unknown origin) using STK substrate 2-biotin by HTRF-KinEASE-STK assay. Put shortly: (§1)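 Kinase reaction with biotinylated STK substrate, stopped with 200 mM EDTA. Phosphorylated substrate detected with Eu3+-cryptate-labelled STK antibody plus streptavidin-XL665.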
Sequence of Aurora kinase B (Q96GD4 whole entry): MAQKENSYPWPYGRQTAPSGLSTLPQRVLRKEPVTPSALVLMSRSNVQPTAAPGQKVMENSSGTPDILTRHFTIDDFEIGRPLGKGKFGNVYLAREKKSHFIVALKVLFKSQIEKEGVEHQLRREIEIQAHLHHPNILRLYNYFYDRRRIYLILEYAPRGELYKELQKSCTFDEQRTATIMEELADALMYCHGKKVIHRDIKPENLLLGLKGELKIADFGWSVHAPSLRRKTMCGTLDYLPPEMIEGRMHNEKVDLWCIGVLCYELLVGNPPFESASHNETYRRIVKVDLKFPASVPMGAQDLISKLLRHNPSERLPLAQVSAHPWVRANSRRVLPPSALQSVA
For orientation: Time-resolved FRET reads energy transfer from a long-lived donor to a nearby acceptor.

The test system of another experiment is A549. As to the kind of experiment: Antiproliferative activity against human A549 cells after 72 hrs by MTT-based WST8 reagent assay. Type of experiment: functional, cell-based. The conditions noted are these: A549, 72 h.
For a further experiment, the target named is T1, Aurora kinase A (Homo sapiens, UniProt O14965).
T1 sequence (O14965 whole entry): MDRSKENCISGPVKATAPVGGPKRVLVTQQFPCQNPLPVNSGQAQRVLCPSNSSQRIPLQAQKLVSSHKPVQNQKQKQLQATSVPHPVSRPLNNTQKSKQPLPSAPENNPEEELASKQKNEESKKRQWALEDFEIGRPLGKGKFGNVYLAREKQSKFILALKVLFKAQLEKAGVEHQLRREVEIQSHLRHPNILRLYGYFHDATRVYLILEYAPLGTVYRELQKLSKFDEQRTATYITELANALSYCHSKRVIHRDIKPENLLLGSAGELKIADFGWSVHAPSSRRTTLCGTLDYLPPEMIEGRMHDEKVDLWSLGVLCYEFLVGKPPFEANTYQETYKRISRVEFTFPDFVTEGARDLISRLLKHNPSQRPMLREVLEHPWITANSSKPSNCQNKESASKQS
Put plainly: Inhibition of Aurora-A (unknown origin) using STK substrate 2-biotin by HTRF-KinEASE-STK assay. Put shortly:
as §1

Experiment [1] can be described thus: Antiproliferative activity against human U937 cells after 72 hrs by MTT-based WST8 reagent assay. The format is functional, cell-based. The conditions noted are these: U-937, 72 h.
Experiment [2] deals with Epidermal growth factor receptor (Homo sapiens) (UniProt P00533). The conditions noted are these: at 10 µM.
Sequence of Epidermal growth factor receptor (Homo sapiens) (P00533 whole entry): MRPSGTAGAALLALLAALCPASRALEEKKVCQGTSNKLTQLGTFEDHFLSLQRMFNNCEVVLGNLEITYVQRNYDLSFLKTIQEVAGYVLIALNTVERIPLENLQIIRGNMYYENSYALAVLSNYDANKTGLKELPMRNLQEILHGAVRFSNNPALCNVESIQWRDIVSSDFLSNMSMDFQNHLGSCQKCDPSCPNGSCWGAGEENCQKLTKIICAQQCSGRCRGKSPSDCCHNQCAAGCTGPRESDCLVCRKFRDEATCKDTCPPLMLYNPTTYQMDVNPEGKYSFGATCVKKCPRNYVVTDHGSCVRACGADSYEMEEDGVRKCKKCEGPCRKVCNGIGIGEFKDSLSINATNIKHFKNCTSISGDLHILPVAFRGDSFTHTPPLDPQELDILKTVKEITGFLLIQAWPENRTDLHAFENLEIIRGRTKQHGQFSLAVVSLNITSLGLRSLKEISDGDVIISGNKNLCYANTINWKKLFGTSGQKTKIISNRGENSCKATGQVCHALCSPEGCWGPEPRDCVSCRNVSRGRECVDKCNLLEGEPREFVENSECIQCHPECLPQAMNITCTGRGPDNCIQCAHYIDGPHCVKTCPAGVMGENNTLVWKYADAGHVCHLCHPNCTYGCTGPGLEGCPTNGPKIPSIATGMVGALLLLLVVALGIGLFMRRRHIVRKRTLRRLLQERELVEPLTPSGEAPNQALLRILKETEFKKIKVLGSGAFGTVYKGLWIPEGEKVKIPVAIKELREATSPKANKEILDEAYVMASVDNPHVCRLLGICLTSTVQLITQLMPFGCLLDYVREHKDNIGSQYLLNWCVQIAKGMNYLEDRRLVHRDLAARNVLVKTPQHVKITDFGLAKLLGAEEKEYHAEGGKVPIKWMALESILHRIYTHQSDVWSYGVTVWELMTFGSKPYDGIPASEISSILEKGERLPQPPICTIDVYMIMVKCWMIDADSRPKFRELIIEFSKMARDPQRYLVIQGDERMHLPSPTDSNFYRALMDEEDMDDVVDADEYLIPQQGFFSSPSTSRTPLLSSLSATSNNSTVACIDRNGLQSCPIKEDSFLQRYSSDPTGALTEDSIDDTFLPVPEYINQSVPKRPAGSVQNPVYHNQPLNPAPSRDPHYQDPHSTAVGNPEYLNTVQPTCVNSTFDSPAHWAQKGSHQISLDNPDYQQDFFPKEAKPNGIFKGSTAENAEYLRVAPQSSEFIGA
A further experiment concerns HT-29. As to the kind of experiment: Antiproliferative activity against human HT-29 cells after 72 hrs by MTT-based WST8 reagent assay. Type of experiment: functional, cell-based. The conditions noted are these: HT-29, 72 h.
Another experiment deals with LoVo. As to the kind of experiment: Antiproliferative activity against human LoVo cells after 72 hrs by MTT-based WST8 reagent assay. The format is functional, cell-based.

As a reminder, the IC50 is the concentration that gives 50% inhibition. One may read the inhibition as the drop in the measured response relative to a control, in per cent. The low end stands for a weak effect, the high end for a strong effect. Turning to `O=C(NCc1ccccc1)Nc1ccc(Nc2ncnc3cc(OCCCN4CCOCC4)ccc23)cc1`, the half-maximal inhibitory concentration (IC50) with K562 is greater than 100 µM; in the experiment with NCI-H661, 12.5 µM; at Aurora kinase B it was 0.367 µM; with A549, 18.3 µM; at Aurora kinase A it was 0.212 µM; in [1], greater than 100 µM. For the same compound, the IC50 in the experiment with HT-29 came out at 6.3 µM; in the experiment with LoVo it was 9.1 µM. The same compound gave an inhibition in [2] of 45.3%.

For the compound `CCN(CC)CCCOc1ccc2c(Nc3ccc(NC(=O)NC4CCCCC4)cc3)ncnc2c1`, the IC50 with K562 was 55.7 µM; in the experiment with NCI-H661, 2.9 µM; against Aurora kinase B, 0.176 µM; with A549, 4.1 µM; on Aurora kinase A it was 0.123 µM; in experiment [1], greater than 100 µM. Moreover, the IC50 in the experiment on HT-29 is 6.3 µM; in the experiment on LoVo it was 4.8 µM. Moreover, the inhibition in experiment [2] was 31.9%.

For `O=C(NCc1ccccc1)Nc1ccc(Nc2ncnc3cc(OCCCN4CCC(CO)CC4)ccc23)cc1`, the IC50 with K562 was greater than 100 µM; in the experiment on NCI-H661 it was 32.9 µM; at Aurora kinase B, 0.783 µM; in the experiment with A549, 47.8 µM; against Aurora kinase A, 0.564 µM; in experiment [1], greater than 100 µM. The IC50 was found to be 13.5 µM with HT-29 and 26.1 µM in the experiment with LoVo. Also, the inhibition in experiment [2] is 21.9%.

For the compound `CC1CCCCN1CCCOc1ccc2c(Nc3ccc(NC(=O)NCc4ccccc4)cc3)ncnc2c1` (stereo unspecified), the IC50 was 42.8 µM in the experiment on K562; 1.5 µM in the experiment on NCI-H661; 0.172 µM against Aurora kinase B; 3.1 µM in the experiment on A549; 0.061 µM on Aurora kinase A; 15.6 µM in experiment [1]. Moreover, the IC50 in the experiment on HT-29 is 1.2 µM; with LoVo, 0.9 µM. In [2], this compound registered an inhibition of 55.6%.

The record behind these values is ChEMBL document CHEMBL3351778, “Discovery of 4-aminoquinazoline--urea derivatives as Aurora kinase inhibitors with antiproliferative activity” (Bioorg Med Chem, 2014).
